Measured values published in ChEMBL document CHEMBL3526048, “In vitro metabolism of rivoglitazone, a novel peroxisome proliferator-activated receptor γ agonist, in rat, monkey, and human liver microsomes and freshly isolated hepatocytes” (Drug Metab Dispos, 2011).

What was measured:
Assay type in all cases: ADME
Cytochrome P450 3A4 = Cytochrome P450 3A4 (Homo sapiens, UniProt P08684); experiment: (§1) Activity of human CYP3A4 expressed in microsomes isolated from baculovirus infected insect cell assessed as enzyme-mediated (2S,3S,4S,5R,6R)-3,4,5-trihydroxy-6-(5-(4-((6-methoxy-1-methyl-1H-benzo[d]imidazol-2-yl)methoxy)benzyl)-2,4-dioxothiazolidin-3-yl)tetrahydro-2H-pyran-2-carboxylic acid formation at 20 uM after 2 hrs by radio-HPLC/LC-MS/MS analysis in presence of UDPGA and UDPGA/SAM
Cytochrome P450 3A4, sequence (P08684 whole entry): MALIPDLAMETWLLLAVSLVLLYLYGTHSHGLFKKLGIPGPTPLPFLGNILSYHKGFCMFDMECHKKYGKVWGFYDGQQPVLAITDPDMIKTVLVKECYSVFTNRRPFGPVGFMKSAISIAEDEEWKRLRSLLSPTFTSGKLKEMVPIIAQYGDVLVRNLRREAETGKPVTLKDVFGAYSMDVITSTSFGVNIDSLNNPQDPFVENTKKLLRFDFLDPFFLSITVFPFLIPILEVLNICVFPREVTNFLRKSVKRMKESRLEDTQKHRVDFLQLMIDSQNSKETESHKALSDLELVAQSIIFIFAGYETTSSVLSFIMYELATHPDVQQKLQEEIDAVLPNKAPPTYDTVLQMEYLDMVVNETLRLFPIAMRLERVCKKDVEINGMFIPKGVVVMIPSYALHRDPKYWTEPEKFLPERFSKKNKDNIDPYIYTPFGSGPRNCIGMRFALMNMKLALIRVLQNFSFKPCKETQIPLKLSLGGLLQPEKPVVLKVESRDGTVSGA

[1] = target: T1, UDP-glucuronosyltransferase 1A6 (Homo sapiens, UniProt P19224); experiment: Activity of human UGT1A6 expressed in microsomes isolated from baculovirus infected insect cell assessed as enzyme-mediated 2-mercapto-3-(4-((6-methoxy-1-methyl-1H-benzo[d]imidazol-2-yl)methoxy)phenyl)propanoic acid formation at 20 uM after 4 hrs by radio-HPLC/LC-MS/MS analysis in presence of UDPGA
T1 sequence (P19224 whole entry): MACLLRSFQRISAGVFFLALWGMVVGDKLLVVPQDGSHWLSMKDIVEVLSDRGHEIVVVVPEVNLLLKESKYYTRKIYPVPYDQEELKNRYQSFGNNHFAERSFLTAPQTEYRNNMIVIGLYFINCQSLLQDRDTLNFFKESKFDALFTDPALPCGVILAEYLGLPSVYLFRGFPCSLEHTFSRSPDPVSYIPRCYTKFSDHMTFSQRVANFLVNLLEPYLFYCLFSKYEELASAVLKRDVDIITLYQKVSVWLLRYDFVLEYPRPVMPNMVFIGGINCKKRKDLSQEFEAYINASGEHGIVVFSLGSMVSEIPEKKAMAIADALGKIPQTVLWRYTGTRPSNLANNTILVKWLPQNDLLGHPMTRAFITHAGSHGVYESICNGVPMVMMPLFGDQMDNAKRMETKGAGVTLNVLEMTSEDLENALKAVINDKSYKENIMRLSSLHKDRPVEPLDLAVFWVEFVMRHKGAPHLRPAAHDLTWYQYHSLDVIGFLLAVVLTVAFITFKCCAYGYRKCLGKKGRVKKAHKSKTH

[2] = target: T2, UDP-glucuronosyltransferase 2B15 (Homo sapiens, UniProt P54855); experiment: Activity of human UGT2B15 expressed in microsomes isolated from baculovirus infected insect cell assessed as enzyme-mediated (2S,3S,4S,5R,6R)-6-((1-carboxy-2-(4-((6-methoxy-1-methyl-1H-benzo[d]imidazol-2-yl)methoxy)phenyl)ethylthio)carbonylamino)-3,4,5-trihydroxytetrahydro-2H-pyran-2-carboxylic acid formation at 20 uM after 4 hrs by radio-HPLC/LC-MS/MS analysis in presence of UDPGA
T2 sequence (P54855 whole entry): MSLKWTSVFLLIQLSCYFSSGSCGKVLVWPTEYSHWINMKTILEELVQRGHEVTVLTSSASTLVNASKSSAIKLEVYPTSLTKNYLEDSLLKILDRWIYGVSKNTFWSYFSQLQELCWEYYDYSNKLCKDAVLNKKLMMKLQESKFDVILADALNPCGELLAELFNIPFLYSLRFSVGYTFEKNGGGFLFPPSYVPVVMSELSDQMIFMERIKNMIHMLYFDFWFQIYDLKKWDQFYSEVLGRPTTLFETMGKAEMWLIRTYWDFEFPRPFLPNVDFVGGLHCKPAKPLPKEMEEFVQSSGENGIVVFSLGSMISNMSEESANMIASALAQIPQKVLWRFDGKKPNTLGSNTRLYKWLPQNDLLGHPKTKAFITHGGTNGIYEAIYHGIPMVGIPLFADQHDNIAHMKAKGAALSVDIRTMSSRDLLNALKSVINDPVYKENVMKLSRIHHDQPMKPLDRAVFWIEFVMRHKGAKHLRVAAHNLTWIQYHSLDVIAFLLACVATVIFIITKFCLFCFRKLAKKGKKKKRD

Cytochrome P450 2C19 = Cytochrome P450 2C19 (Homo sapiens, UniProt P33261); experiment: as §1, with “CYP2C19” for “CYP3A4”
Cytochrome P450 2C19, sequence (P33261 whole entry): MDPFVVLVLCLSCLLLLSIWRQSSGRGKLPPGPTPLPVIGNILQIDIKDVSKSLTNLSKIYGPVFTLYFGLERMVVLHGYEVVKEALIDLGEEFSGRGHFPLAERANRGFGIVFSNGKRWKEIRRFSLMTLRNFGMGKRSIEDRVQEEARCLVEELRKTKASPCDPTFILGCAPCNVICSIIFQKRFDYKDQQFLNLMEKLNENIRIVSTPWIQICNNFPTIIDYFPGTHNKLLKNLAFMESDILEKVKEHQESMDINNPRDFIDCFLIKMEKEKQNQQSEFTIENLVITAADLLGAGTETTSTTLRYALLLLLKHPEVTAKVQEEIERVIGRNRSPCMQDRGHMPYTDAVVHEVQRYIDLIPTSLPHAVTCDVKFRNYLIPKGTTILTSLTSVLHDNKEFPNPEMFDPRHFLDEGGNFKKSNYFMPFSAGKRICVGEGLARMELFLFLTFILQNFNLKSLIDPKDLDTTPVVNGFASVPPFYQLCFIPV

Cytochrome P450 1A2 = target: T3, Cytochrome P450 1A2 (Homo sapiens, UniProt P05177); experiment: Activity of human CYP1A2 expressed in microsomes isolated from baculovirus infected insect cell assessed as enzyme-mediated 2-mercapto-3-(4-((6-methoxy-1-methyl-1H-benzo[d]imidazol-2-yl)methoxy)phenyl)propanamide formation at 20 uM after 2 hrs by radio-HPLC/LC-MS/MS analysis in presence of NADPH-generating system and NADPH-generating system/SAM
T3 sequence (P05177 whole entry): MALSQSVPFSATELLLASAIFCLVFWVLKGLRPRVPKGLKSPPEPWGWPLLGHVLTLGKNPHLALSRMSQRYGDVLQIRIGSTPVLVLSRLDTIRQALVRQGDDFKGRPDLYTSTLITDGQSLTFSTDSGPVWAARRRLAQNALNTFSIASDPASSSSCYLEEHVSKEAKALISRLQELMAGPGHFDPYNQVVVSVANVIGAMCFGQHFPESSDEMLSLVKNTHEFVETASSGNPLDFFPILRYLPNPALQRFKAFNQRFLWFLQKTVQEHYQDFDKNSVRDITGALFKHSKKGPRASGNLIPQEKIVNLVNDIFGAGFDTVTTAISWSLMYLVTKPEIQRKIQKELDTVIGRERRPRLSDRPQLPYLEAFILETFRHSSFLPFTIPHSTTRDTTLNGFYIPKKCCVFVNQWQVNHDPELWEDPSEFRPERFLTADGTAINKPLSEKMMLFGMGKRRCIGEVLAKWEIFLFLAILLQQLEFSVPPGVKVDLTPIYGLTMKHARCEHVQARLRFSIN
Outline: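 Baculovirus/insect-cell microsomes expressing single human CYPs, 1 mg/ml protein, with 50 mM potassium phosphate (pH 7.4) or 100 mM Tris-HCl (pH 7.5). NADPH-generating system: 2 mM NADP⁺, 20 mM glucose 6-phosphate, 2 units/ml G6PDH, 10 mM MgCl₂. [¹⁴C]rivoglitazone at 20 μM, 2 h at 37°C with shaking. Control used insect-cell control supersomes. Stopped with acetonitrile; supernatant concentrated under nitrogen; metabolites analysed by radio-HPLC, LC-MS and LC-MS/MS.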

Cytochrome P450 3A5 = Cytochrome P450 3A5 (Homo sapiens, UniProt P20815); experiment: Activity of human CYP3A5 expressed in microsomes isolated from baculovirus infected insect cell assessed as enzyme-mediated 3-(4-((6-methoxy-1-methyl-1H-benzo[d]imidazol-2-yl)methoxy)phenyl)-2-(methylthio)propanoic acid formation at 20 uM after 2 hrs by radio-HPLC/LC-MS/MS analysis in presence of NADPH-generating system/SAM and UDPGA/SAM
Cytochrome P450 3A5, sequence (P20815 whole entry): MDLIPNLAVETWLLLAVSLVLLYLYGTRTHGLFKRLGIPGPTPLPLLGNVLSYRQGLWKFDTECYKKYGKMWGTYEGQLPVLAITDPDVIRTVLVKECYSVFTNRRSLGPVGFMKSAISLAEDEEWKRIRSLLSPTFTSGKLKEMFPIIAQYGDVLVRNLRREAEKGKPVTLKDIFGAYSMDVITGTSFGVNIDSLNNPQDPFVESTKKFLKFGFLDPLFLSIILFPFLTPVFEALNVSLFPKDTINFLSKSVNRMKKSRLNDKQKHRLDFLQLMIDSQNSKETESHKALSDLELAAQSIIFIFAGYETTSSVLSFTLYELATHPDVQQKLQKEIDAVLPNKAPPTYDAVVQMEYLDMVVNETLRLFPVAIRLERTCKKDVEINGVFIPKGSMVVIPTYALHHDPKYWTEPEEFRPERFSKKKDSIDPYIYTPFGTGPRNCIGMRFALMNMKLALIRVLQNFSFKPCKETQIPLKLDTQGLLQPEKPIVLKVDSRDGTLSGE
Outline: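 cDNA-expressed human CYP3A5 in baculovirus-insect-cell microsomes (1 mg/ml protein) was incubated with [¹⁴C]rivoglitazone (20 μM) in 50 mM potassium phosphate (pH 7.4) or 100 mM Tris-HCl (pH 7.5). NADPH-generating system: 2 mM NADP⁺, 20 mM glucose 6-phosphate, 2 units/ml G6PDH, 10 mM MgCl₂. Incubation ran 2 h at 37°C with shaking; insect-cell control supersomes served as control. Acetonitrile stop, supernatant concentrated, then radio-HPLC, LC-MS and LC-MS/MS.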

Cytochrome P450 2D6 = Cytochrome P450 2D6 (Homo sapiens, UniProt P10635); experiment: Activity of human CYP2D6 expressed in microsomes isolated from baculovirus infected insect cell assessed as enzyme-mediated 5-hydroxy-5-(4-((6-methoxy-1-methyl-1H-benzo[d]imidazol-2-yl)methoxy)benzyl)thiazolidine-2,4-dione formation at 20 uM after 2 hrs by radio-HPLC/LC-MS/MS analysis in presence of NADPH-generating system and NADPH-generating system/SAM
Cytochrome P450 2D6, sequence (P10635 whole entry): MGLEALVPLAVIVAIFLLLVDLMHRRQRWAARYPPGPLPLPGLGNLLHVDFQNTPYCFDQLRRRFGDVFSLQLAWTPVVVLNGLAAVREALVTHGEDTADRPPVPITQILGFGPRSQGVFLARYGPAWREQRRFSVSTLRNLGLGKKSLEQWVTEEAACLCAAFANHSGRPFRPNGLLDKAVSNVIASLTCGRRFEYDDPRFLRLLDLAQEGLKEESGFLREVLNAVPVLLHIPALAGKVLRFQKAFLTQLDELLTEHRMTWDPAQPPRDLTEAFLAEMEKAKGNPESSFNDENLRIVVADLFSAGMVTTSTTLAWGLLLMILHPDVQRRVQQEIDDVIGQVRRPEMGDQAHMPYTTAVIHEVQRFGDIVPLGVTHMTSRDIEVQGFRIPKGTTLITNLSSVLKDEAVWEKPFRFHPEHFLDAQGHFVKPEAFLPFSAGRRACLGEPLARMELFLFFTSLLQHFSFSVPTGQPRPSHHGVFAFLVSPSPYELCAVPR

Structure (SMILES): COc1ccc2nc(COc3ccc(C[14CH]4SC(=O)NC4=O)cc3)n(C)c2c1.Cl (racemic)
- Drug metabolism (Cytochrome P450 3A4): metabolite_not_detected
- Drug metabolism [1]: metabolite_not_detected
- Drug metabolism [2]: metabolite_not_detected
- Drug metabolism (Cytochrome P450 2C19): metabolite_not_detected
- Drug metabolism (Cytochrome P450 1A2): metabolite_detected
- Drug metabolism (Cytochrome P450 3A5): metabolite_not_detected
- Drug metabolism (Cytochrome P450 2D6): metabolite_detected
